Test [1] can be described thus: Binding affinity to mouse-human chimeric antibody 93F3.
Test [2] is described as follows: Binding affinity to fragment antigen binding portion of mouse-human chimeric 93F3 antibody assessed as relative signal by ELISA. The gist of the method:
(§1)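 Antibody 93F3 coated on microtiter wells (1 µg/25 µL PBS, 37 °C 1 h), blocked with 3% BSA/PBS at 37 °C 1 h. Phage culture supernatant was added with diketone (final 10 µM, from 20 µM in 1% DMSO/PBS) or PBS alone, then incubated 37 °C 1 h. Wells washed with water; bound phage detected with anti-M13–HRP plus ABTS/H2O2, A405.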
On the technique in general: In an ELISA, binding on a coated surface is turned into a signal by an enzyme label.

A short description of test [3]: Binding affinity to fragment antigen binding portion of mouse-human chimeric 93F3 antibody assessed as relative signal by ELISA in presence of 10 uM 5-{[4-(3,5-dioxohexyl)phenyl]amino}-5-oxopentanoic acid. The gist of the method:
as §1

Test [4] can be described thus: Binding affinity to fragment antigen binding portion of mouse-human chimeric 93F3 antibody assessed as relative signal by ELISA in presence of 10 uM 6-(4-nitrophenyl)hexane-2,4-dione. The gist of the method:
as §1

Test [5] can be described thus: Binding affinity to fragment antigen binding portion of mouse-human chimeric 93F3 antibody assessed as relative signal by ELISA in presence of 10 uM 2-acetylcyclohexanone. The method in brief: as §1

Peptide text beside a SMILES is read from it.

The Kd is the equilibrium constant for the complex coming apart. A higher Kd goes with lower affinity. On to `CC(=O)CC(=O)CCc1ccccc1`, for which the dissociation constant (Kd) in test [1] is 1 µM.

`CC(C)C[C@@H](NC(=O)[C@H](Cc1ccc(O)cc1)NC(=O)[C@@H](N)Cc1c[nH]c2ccccc12)C(=O)N1CCC[C@H]1C(=O)N[C@@H](CC(=O)O)C(=O)N[C@@H](CC(N)=O)C(=O)N1CCC[C@H]1C(=O)N[C@@H](CO)C(=O)N[C@H](C(=O)N[C@@H](Cc1c[nH]c2ccccc12)C(=O)N[C@@H](Cc1cnc[nH]1)C(=O)N[C@H](C(=O)O)[C@@H](C)O)[C@@H](C)O`: the Activity turned out to be 1 in test [2], 0.1 in test [3], 0.1 in test [4] and 0.7 in test [5].

In the case of `C[C@H](O)[C@H](NC(=O)[C@@H]1CCCN1C(=O)[C@H](Cc1ccccc1)NC(=O)[C@H](Cc1c[nH]c2ccccc12)NC(=O)[C@H](Cc1c[nH]c2ccccc12)NC(=O)[C@@H]1CCCN1C(=O)[C@@H](N)CS)C(=O)N[C@@H](CCC(N)=O)C(=O)N[C@@H](CS)C(=O)O`, the Activity in test [2] came out at 0.2; in test [3], 0.1; in test [4] it was 0.1; in test [5] it was 1.

Consider `CC(C)C[C@H](NC(=O)[C@H](Cc1cnc[nH]1)NC(=O)[C@H](Cc1c[nH]c2ccccc12)NC(=O)[C@@H]1CCCN1C(=O)[C@@H](N)CS)C(=O)N[C@@H](CC(C)C)C(=O)N1CCC[C@H]1C(=O)N[C@@H](Cc1ccccc1)C(=O)N[C@@H](CS)C(=O)O` (H-CPWHLLPFC-OH), for which the Activity in test [2] is 1; in test [3] it was 0.1; in test [4], 0.2; in test [5] it was 0.8.

`CC(C)C[C@H](NC(=O)[C@H](C)NC(=O)[C@H](Cc1cnc[nH]1)NC(=O)[C@@H](NC(=O)[C@H](CC(C)C)NC(=O)[C@@H]1CCCN1C(=O)[C@H](CO)NC(=O)[C@@H](N)CS)[C@@H](C)O)C(=O)N[C@@H](CS)C(=O)O` (H-CSPLTHALC-OH): the Activity in test [2] came out at 0.2; in test [3] it was 1; in test [4] it was 0.2; in test [5] it was 0.2.

As for `CC(C)C[C@H](NC(=O)[C@H](Cc1c[nH]c2ccccc12)NC(=O)[C@H](Cc1cnc[nH]1)NC(=O)[C@@H](NC(=O)[C@H](Cc1ccccc1)NC(=O)[C@@H]1CCCN1C(=O)[C@@H](NC(=O)[C@@H](N)CS)[C@@H](C)O)[C@@H](C)O)C(=O)N[C@@H](CS)C(=O)O` (H-CTPFTHWLC-OH), the Activity worked out at 0.1 in test [2], 1 in test [3], 0.1 in test [4] and 0.1 in test [5].

As to H-QVPWSYLANGLL-OH, the Activity worked out at 1 in test [2], 0.1 in test [3], 0.2 in test [4] and 0.7 in test [5].

For the origin of these results see ChEMBL document CHEMBL1150373, “Selection of phage-displayed peptides that bind to a particular ligand-bound antibody” (Bioorg Med Chem, 2008).
